Results on 1 molecule are retold here after ChEMBL document CHEMBL4823291, “Discovery of 5,6,7,8-tetrahydropyrido[3,4-d]pyrimidine derivatives as novel selective Axl inhibitors” (Bioorg Med Chem Lett, 2021).

Series [1] in a line: Cmax in CAnN.Cg-Foxnlnu/CrlCrlj mouse plasma at 25 mg/kg, po single dose measured up to 24 hrs by liquid chromatography tandem mass spectrometry. Also on record: route oral, dose 25 mg/kg, time <=24. In kind it is ADME, organism-based.
The nature of series [2]: Metabolic stability in mouse liver microsomes assessed as residual ratio at 0.1 uM for 30 mins. Particulars: read-out: Stabilty. In kind it is ADME, Microsome. The essentials:
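Compound incubated at 0.1 µM for 30 min with human or mouse liver microsomes. Residual ratio of parent determined afterwards.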
In general terms: Liver microsomes are vesicles of endoplasmic reticulum, rich in cytochrome P450 enzymes.

Another series has as its system CYP3A. Description: Time dependent inhibition of CYP3A in human liver microsomes assessed as enzyme remaining activity using cocktail of probe CYP as substrate at 50 uM. In kind it is ADME. The following applies: probe cocktail of CYP probe substrates, read-out: Activity. The essentials: (§1)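 Time-dependent CYP inhibition in human liver microsomes, with test compound at 50 µM and a cocktail of probe CYP substrates.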

Series [3] is described as follows: Solubility in PBS. In kind it is physicochemical. The essentials:
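Solubility measured in Dulbecco's phosphate-buffered saline.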

The test system of another series is BaF3. Description: Ratio of IC50 for Mer in mouse BaF3 cells to IC50 for Axl in mouse BaF3 cells. In kind it is cell-based.
A further series addresses CYP2D6 (Homo sapiens, UniProt P10635). Description: Time dependent inhibition of CYP2D6 in human liver microsomes assessed as enzyme remaining activity using cocktail of probe CYP as substrate at 50 uM. In kind it is ADME. The following applies: probe cocktail of CYP probe substrates, read-out: Activity. The essentials:
as §1

Series [4] concerns the target T1, Tyrosine-protein kinase Mer (Mus musculus, UniProt Q60805).
T1 sequence (Q60805 whole entry): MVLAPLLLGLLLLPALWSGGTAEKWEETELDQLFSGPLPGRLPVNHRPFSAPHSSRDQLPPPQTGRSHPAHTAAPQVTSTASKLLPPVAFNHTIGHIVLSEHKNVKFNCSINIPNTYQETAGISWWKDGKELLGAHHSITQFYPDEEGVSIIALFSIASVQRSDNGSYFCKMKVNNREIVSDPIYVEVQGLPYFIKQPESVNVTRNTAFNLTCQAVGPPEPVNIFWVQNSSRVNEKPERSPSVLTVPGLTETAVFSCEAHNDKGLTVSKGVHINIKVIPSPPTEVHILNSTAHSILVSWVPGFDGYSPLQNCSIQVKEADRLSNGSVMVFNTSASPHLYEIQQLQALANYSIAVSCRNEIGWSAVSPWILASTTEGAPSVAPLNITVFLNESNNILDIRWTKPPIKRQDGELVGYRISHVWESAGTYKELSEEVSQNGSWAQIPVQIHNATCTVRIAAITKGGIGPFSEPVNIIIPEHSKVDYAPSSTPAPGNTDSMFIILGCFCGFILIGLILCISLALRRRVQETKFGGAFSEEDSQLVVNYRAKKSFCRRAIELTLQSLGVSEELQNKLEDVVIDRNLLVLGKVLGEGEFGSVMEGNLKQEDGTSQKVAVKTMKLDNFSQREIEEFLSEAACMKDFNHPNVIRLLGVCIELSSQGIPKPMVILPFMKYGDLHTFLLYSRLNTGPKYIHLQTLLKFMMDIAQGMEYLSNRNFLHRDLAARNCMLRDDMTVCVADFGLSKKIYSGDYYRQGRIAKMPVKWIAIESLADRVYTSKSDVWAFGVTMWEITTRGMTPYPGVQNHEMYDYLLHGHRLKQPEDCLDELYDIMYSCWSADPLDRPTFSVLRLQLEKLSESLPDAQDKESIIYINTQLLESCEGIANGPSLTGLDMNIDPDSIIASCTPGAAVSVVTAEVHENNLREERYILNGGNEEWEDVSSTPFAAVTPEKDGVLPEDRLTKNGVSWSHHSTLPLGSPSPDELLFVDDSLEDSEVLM
Description: Inhibition of Mer in mouse BaF3 cells. In kind it is cell-based.

Series [5] concerns the target T2, Tyrosine-protein kinase receptor UFO (Homo sapiens, UniProt P30530).
T2 sequence (P30530 whole entry): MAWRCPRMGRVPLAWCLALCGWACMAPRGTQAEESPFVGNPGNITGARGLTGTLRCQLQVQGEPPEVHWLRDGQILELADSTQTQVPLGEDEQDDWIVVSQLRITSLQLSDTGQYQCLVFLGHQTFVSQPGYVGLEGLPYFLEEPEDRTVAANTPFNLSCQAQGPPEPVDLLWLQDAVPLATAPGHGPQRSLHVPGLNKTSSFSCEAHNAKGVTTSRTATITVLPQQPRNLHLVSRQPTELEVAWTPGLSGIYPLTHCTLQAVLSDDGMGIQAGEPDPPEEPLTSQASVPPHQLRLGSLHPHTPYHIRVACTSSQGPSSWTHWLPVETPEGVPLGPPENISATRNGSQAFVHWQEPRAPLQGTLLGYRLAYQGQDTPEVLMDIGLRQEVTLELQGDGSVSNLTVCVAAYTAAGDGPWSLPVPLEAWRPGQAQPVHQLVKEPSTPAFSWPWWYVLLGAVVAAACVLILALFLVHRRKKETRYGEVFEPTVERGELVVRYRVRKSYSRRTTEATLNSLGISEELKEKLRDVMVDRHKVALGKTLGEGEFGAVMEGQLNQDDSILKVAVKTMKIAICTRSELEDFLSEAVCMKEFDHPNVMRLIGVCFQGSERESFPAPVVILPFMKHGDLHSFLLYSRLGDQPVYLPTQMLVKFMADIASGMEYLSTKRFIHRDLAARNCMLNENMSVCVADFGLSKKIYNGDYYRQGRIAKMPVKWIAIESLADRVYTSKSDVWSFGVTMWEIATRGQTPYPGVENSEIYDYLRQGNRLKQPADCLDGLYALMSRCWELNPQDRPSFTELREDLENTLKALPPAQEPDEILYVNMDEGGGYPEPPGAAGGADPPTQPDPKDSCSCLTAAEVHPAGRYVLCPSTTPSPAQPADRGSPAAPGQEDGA
Description: Inhibition of Axl (unknown origin) by cell free assay.

Molecules are shown by their SMILES. ≈ marks a conversion by molar mass, not a printed value.

In general, Cmax refers to the highest concentration seen after dosing. For orientation: solubility means how much of the substance goes into solution per volume. A higher solubility goes with a readily soluble substance. A word on the IC50: it is the concentration that inhibits the measured activity by half. High values mean weaker potency in that assay, low ones greater potency in that assay.

Chain of CYP2D6 (P10635 whole entry): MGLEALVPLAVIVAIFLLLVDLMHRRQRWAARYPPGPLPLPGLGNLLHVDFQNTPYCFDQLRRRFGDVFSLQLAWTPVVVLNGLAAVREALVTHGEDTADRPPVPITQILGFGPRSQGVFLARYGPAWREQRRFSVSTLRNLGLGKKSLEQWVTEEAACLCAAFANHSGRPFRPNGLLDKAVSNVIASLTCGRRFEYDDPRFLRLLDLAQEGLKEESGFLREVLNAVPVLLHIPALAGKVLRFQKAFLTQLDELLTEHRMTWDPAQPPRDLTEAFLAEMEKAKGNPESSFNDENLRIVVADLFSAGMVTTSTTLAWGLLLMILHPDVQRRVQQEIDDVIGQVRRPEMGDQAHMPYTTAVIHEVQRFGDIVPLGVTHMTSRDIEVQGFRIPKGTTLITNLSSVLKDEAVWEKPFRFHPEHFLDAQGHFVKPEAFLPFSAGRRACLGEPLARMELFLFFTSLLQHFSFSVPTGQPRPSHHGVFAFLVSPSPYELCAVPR

For the molecule `Cc1ccc(-n2c(=O)c(C(=O)Nc3ccc(Oc4ncnc5c4CCN(CC4CCN(C)CC4)C5)c(F)c3)cn(C3CCCC3)c2=O)nc1`, in series [1], the Cmax stood at 2340 ng/mL. For the same molecule, the remaining at 0.5 h, 0.1 µM in series [2] worked out at 66.3%. Further, the figures for the activity at 50 µM in the series with CYP3A and at CYP2D6 were 51% and 83%, respectively. In addition, the solubility in series [3] was found to be 83 µM (≈ 55.5 µg/mL). In addition, the Ratio IC50 in the series on BaF3 turned out to be 6.4. Further, the half-inhibitory concentration (IC50) in series [4] is 180 nM; in series [5], 5.2 nM.
